Compound activity (PubChem BioAssay)
This is a sample that favours compounds with a hit; in the whole collection about 1.3% have one here.
Rpn11 inh – Rpn11 (PSMD14) deubiquitinase inhibitors, primary screen, biochemical, fluorescence polarization, uHTS. 26S proteasome non-ATPase regulatory subunit 14 (Homo sapiens), O00487. human 26S proteasome, Ub4-pepOG fluorescence polarization; 20S core pre-blocked with epoxomicin. inhibition, % at 20 µM. 360,000 tested, 0.59% active. AID 588493, 2011;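 active = inhibition at 20 µM, scaled to each plate's controls, above about 33%, limit read from the data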
TPT1 inhibitor – Candida albicans TPT1 enzyme inhibitors, primary screen, biochemical, fluorescence polarization. tRNA 2'-phosphotransferase TPT1 (Candida albicans SC5314). recombinant caTPT1, FP RNA substrate dephosphorylation. inhibition, % at 5 µM. 300,000 tested, 0.81% active;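 active = inhibition above the mean of all tested compounds plus 3 SD, set per screening campaign, cut at about 24% in these data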;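 also: plate controls were DMSO alone for no effect and ferristatin control at 100 nM for full effect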
Xi reactivation – activators of inactive X chromosome reactivation, primary screen, imaging, XiGFP fibroblasts, GFP high-content imaging, set 2. XiGFP mouse fibroblasts, % GFP-positive cells imaging, 3 d; cells co-treated with 5-aza-dC sensitizer; scaled so ellipticine positive control = 100%. activation, % at 7.58 µM. 360,000 tested, 0.055% active;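 active = mean normalized replicate activation at least 10% and every replicate at or above 10%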;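 also: 0% = median of on-plate neutral control wells and 100% = ellipticine 6 µM median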
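System: 68-5-11 XiGFP fibroblast line; Timing: 3 days compound exposure; Compound dosing: one concentration, pinned; Benchmarks: positive control ellipticine, 6 µM final; Buffer or medium: DMEM containing 5-aza-dC.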
HNF4A DNA FP – change in binding of human HNF4A to DNA, primary screen, biochemical, fluorescence polarization, FITC-DNA | Hepatocyte nuclear factor 4-alpha (Homo sapiens), P41235 | 1 h | activity change, % at 10 µM | 360,000 tested, 0.3% active; in the data active = activity change above about 30%, passing the limit was not always enough
CSN inh – inhibitors of CSN-mediated cullin deneddylation, primary screen, biochemical, fluorescence polarization, uHTS. COP9 signalosome complex subunit 5 (Homo sapiens), Q92905. inhibition, % at 12.5 µM. Purified CSN, SCF-Nedd8-OG deneddylation. 360,000 tested, 0.38% active. AID 651999, 2013;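 active = pattern-corrected inhibition above about 35%, with an unprinted fluorescence ratio check between 0.5 and 1.5, limit read from the data, passing the limit was not always enough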;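 also: 0% = enzyme with substrate and 100% = substrate without enzyme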
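Assay system: Purified human Csn5 enzyme expressed in HEK293T cells | Amount: Enzyme 0.24 nM | Measured by: Fluorescence polarization readout | Medium: Tris/NaCl/DTT buffer, pH 7.5 | Compound dosing: One concentration, 12.5 µM, 0.25% DMSO | Times: 90 min incubation of compound, enzyme and substrate at room temperature | Control set: no-enzyme wells high, enzyme-with-substrate wells low | Read-out: % inhibition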
aDG glyco act – activators of alpha-DG glycosylation, primary screen, uHTS, Pro5-aDG cells, AlphaScreen | activation, % at 10 µM | alpha-DG glycosylation AlphaScreen (IIH6); 0% Pro5, 100% B10-LARGE cell signal | 360,000 tested, 0.22% active;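 active = activation of at least 8% versus controls, or a plate z-score of at least 8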;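 also: Pro5 are CHO cells carrying HIG-tagged alpha-DG that lacks glycosylation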
Rpn11 inh conf – Rpn11 (PSMD14) deubiquitinase inhibitors, confirmation, biochemical, fluorescence polarization, single concentration; purified human 26S proteasome, Ub4-pepOG fluorescence polarization; proteasome pretreated with epoxomicin; shares compounds with Rpn11 inh; inhibition, % at 20 µM; 1,900 tested, 29% active; AID 602318, 2012
MMP-2 inh – MMP-2 enzyme inhibition, confirmation, counter-screen for RPN11 inhibitor project, biochemical, fluorescence, single concentration | shares compounds with Rpn11 inh | recombinant MMP-2, FRET peptide cleavage fluorescence | inhibition, % at 20 µM | 1,900 tested, 4% active | AID 602330, 2012;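 also: human MMP-2 activated beforehand with APMA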
Thrombin inh – bovine thrombin protease inhibition, confirmation, counter-screen for Rpn11 inhibitor project, biochemical, fluorescence polarization, single concentration; shares compounds with Rpn11 inh; bovine thrombin cleavage of Ub4-pepOG; inhibition, % at 20 µM; 1,900 tested, 13% active; AID 602333, 2012;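 active = mean inhibition at least 40% at 20 µM, or signal 3 deviations below plate average, so some actives read negative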;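 also: plate controls were thrombin with DMSO for no effect and buffer wells lacking thrombin for full effect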
Target sequence (P00735 whole entry, looked up): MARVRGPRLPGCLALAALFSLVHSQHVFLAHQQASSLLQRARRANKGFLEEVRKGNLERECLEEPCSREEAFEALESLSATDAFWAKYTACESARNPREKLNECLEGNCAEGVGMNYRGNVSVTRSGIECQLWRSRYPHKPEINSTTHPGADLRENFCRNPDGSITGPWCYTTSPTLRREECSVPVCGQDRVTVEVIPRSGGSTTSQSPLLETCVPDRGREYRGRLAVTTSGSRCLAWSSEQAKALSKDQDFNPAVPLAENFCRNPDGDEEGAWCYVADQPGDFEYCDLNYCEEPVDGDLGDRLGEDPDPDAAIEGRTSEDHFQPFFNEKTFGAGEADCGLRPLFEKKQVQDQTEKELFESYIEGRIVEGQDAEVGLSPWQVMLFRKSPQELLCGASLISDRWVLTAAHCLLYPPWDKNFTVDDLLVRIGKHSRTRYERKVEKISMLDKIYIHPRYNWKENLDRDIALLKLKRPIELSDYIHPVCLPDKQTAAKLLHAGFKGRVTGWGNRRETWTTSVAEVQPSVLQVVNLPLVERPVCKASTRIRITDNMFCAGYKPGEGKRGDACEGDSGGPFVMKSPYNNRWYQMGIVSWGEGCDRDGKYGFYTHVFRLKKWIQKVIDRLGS
The depositor's hits bear a star; . = not tested or not shown. Rule as the data show it, unless noted: active = inhibition above about 40%; inactive = the rest.

SMILES | Rpn11 inh | TPT1 inhibitor | Xi reactivation | HNF4A DNA FP | CSN inh | aDG glyco act | Rpn11 inh conf | MMP-2 inh | Thrombin inh
O=C(CCCN1C(=O)/C(=C\c2ccco2)SC1=S)Nc1ccc2ccccc2c1 | 34 | 19 | 1 | 11 | 19 | 0 | . | . | .
Cc1noc(C)c1NC(=O)Nc1ccc2c(c1)C(=O)N([C@H](C)CO)C[C@@H](C)[C@H](CN(C)S(=O)(=O)c1ccccc1)O2 | . | . | 1 | . | . | . | . | . | .
CO[C@H]1CN(C)C(=O)c2ccc(NS(C)(=O)=O)cc2OC[C@@H](C)NC[C@@H]1C | . | . | 0 | . | . | . | . | . | .
Cc1ccc(S(=O)(=O)N2CCN(C(=O)COC(=O)/C=C/c3ccc([N+](=O)[O-])cc3)CC2)c(C)c1 | 65* | . | 0 | 18 | -6 | 0 | -1 | -4 | -4
COc1ccc(C(=O)Nc2ccc3c(c2)C(=O)N(C)C[C@@H](OC)[C@H](C)CN(C(=O)C2CC2)[C@H](C)CO3)cc1 | . | . | 0 | . | . | . | . | . | .
CC(=O)n1cc([C@@H]2C=C(C(=O)NCc3ccccc3)O[C@H](OCc3ccc(CO)cc3)C2)c2ccccc21 | 32 | 0 | 0 | 0 | -1 | 0 | . | . | .
Clc1cccc(CNc2nc(-c3cccnc3)nc3ccccc23)c1 | 54* | . | 0 | 5 | 6 | 0 | 4 | -60 | -17
C[C@@H]1CN([C@@H](C)CO)C(=O)c2cc(NC(=O)Nc3ccc(F)cc3)ccc2O[C@@H](C)CCCCO[C@@H]1CN(C)S(=O)(=O)c1cn(C)cn1 | . | . | 0 | . | . | . | . | . | .
CCOc1ccc2c(ccc(/C=C/c3cc(C)c4cccnc4c3O)[n+]2C)c1 | 112* | . | . | 6 | 102 | 0 | 102* | 75* | 40
O=C1C(=Cc2cn(-c3ccccc3)nc2-c2ccc(OCc3ccccc3F)cc2)SC(=S)N1CCS(=O)(=O)O | 83* | . | 0 | -49 | 50 | 0 | 103* | 58* | 163*
CO[C@@H]1CN(C)C(=O)c2cc(NC(C)=O)ccc2OC[C@H](C)N(Cc2cncnc2)C[C@H]1C | . | . | 0 | . | . | . | . | . | .
CCOc1ccc(N=Nc2ccc(O)c3ncccc23)cc1 | 23 | . | 1 | 3 | -1 | 0 | . | . | .
N#C/C(=C\c1ccc(-c2cccc([N+](=O)[O-])c2)o1)C(=O)Nc1nc(-c2cccs2)cs1 | 59* | 3 | 0 | -3 | 4 | 0 | -9 | 5 | -20
O=c1[nH]c(=O)n(CCc2ccc(F)cc2)c(O)c1C=NCc1ccc2c(c1)OCO2 | 90* | -1 | . | 4 | 6 | 0 | 17 | -25 | -14
O=C(CN1CCN(c2ccccn2)CC1)NC1CCCC1 | 86* | -2 | . | 6 | -5 | 0 | -2 | -12 | 59*
CO/N=C(/C(=O)N[C@@H]1C(=O)N2C(C(=O)O)=CCS[C@H]12)c1cnc(N)s1 | 64* | -1 | . | -78 | 21 | 0 | 85* | 37 | 15
CCOC(=O)c1[nH]c2ccccc2c1NC(=O)Nc1ccc(OC)cc1 | 137* | -3 | . | 3 | 0 | 0 | -17 | -40 | -12
Cc1ccc2nc(/N=C(\N)NC(=O)N3c4ccccc4Sc4ccccc43)nc(C)c2c1 | 45* | -3 | 0 | 14 | -3 | 0 | -4 | 32 | -14
C=CCNC(=O)c1ccc(Cn2c(=S)[nH]c3cc4c(cc3c2=O)OCO4)cc1 | 148* | 7 | . | 16 | 56* | 1 | 154* | 41* | -18
O=c1cc(-c2ccc(Cl)cc2)[nH][nH]1 | 110* | -2 | . | 1 | -2 | 0 | -7 | -28 | -13
O=C(Nc1ccccc1)c1cc2ccccc2o1 | -8 | 2 | . | 0 | -5 | 0 | . | . | .
Cc1snc(SCc2ccc(F)cc2)c1C#N | 1 | -2 | 0 | -3 | 4 | 0 | . | . | .
CCc1ccccc1NC(=O)N1CCCC(CCC(=O)N(C)CCc2ccccn2)C1 (stereo unspecified) | 36* | -1 | 0 | 25 | -2 | 0 | -9 | -11 | -7
CCN(CC)c1nc2c3c(nc4c(c3c1C#N)CC(=O)N4c1ccc(Cl)cc1)NC(C)=N2 | 43* | 22 | 0 | 12 | 6 | 0 | 11 | -20 | -16
CCCCCCCCCCCCCCCC(O)C[N+](C)(C)CCO (stereo unspecified) | 62* | . | 0 | 7 | 3 | 0 | 77* | 12 | -18
SMILES | Rpn11 inh | TPT1 inhibitor | Xi reactivation | HNF4A DNA FP | CSN inh | aDG glyco act | Rpn11 inh conf | MMP-2 inh | Thrombin inh
CC1=C(C(=O)N(C(C)C)C(C)C)CC(CC(=O)NC2CCCCC2)C(=O)N1Cc1ccc(C(C)(C)C)cc1 (stereo unspecified) | 8 | . | 0 | -4 | 1 | 0 | . | . | .
O=C(N/N=C/c1c(O)ccc2ccccc12)C(=O)N1CCCC1 | 13 | . | 0 | 7 | 4 | 2 | . | . | .
COC(=O)C[C@@H]1CC[C@@H]2[C@H](COc3ccc(NC(=O)c4ccccc4)cc3C(=O)N2C)O1 | . | . | 0 | . | . | . | . | . | .
COc1ccccc1CN(Cc1cc2cc(C)ccc2[nH]c1=O)Cc1nnnn1Cc1ccco1 | 26 | 14 | . | 13 | 23 | 0 | . | . | .
O=C1C2C3C=CC(CC3)C2C(=O)N1/N=C/c1ccc(O)cc1 (stereo unspecified) | -3 | -4 | . | 2 | 5 | 0 | . | . | .
CS(=O)(=O)C1=NSC2=NC(=O)/C(=C\c3ccc(OC(=O)c4ccco4)c(Br)c3)C(=N)N21 | 71* | 16 | 0 | 35* | 28 | 0 | 17 | -5 | 32
C[C@@H]1CN([C@H](C)CO)C(=O)c2cccc(NC(=O)C3CCCCC3)c2O[C@@H]1CN(C)S(=O)(=O)c1cccs1 | . | . | 0 | . | . | . | . | . | .
CC(=O)c1ccc(N2CCN(C(=O)Cc3cccs3)CC2)cc1 | 62* | 1 | 0 | 88* | -5 | 0 | -10 | 50* | -7
